ChEMBL document CHEMBL3739352, “Anticonvulsant activity, crystal structures, and preliminary safety evaluation of N-trans-cinnamoyl derivatives of selected (un)modified aminoalkanols” (Eur J Med Chem, 2016)
Active and inactive are the calls of the source. No cut-off for these calls is given here.

Experiments:
[1] = test system: Salmonella typhimurium; assay: Mutagenicity in Salmonella typhimurium TA100 assessed as mutagenic index at 20 ug/plate by Ames test; assay type: toxicity, organism-based; details: salmonella enterica subsp. enterica serovar typhimurium
Outline: (§1)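 Ames preincubation test. Strain culture was grown 12 h at 37 °C in nutrient broth, then mixed with compound in DMSO (final 4, 20, 100, 500, 1000 per plate) and buffer in top agar with trace histidine. This was plated on glucose minimal agar for 48 h at 37 °C. Mutagenic index = revertants with compound / DMSO control revertants, from three independent repeats.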

[2] = test system: Salmonella typhimurium; assay: Mutagenicity in Salmonella typhimurium TA100 assessed as number of revertants at 1000 ug/plate by Ames test (reference value: 77 +/-4); assay type: toxicity, organism-based; details: salmonella enterica subsp. enterica serovar typhimurium
Outline: (§2)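 Salmonella TA100 preincubation Ames assay: overnight-type 12 h broth culture at 37 °C, compound in DMSO at final 4–1000 per plate, top agar with trace histidine, glucose minimal agar, 48 h at 37 °C. Revertant colonies per plate were counted, with a DMSO negative control and a sodium azide positive control. Three independent repetitions were run.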

[3] = test system: Salmonella typhimurium; assay: Mutagenicity in Salmonella typhimurium TA98 assessed as mutagenic index at 20 ug/plate by Ames test; assay type: toxicity, organism-based; details: salmonella enterica subsp. enterica serovar typhimurium
[4] = test system: Mus musculus; assay: Neurotoxicity in albino Carworth Farms No.1 mouse at 300 mg/kg, ip after 0.5 hrs by rotarod test; assay type: toxicity, organism-based; details: in vivo
Outline: (§3)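 Mice (albino Carworth Farms No.1) were dosed i.p. at 30, 100 or 300 mg/kg in 0.5% methylcellulose. They were tested 0.5 and 4 h later on a 1-inch knurled rod rotating at 6 rpm. Neurotoxicity was scored if a mouse could not stay on the rod for at least 1 min in each of three trials. Results are given as animals toxic/animals tested, with deaths noted.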

[5] = test system: Salmonella typhimurium; assay: Mutagenicity in Salmonella typhimurium TA1535 assessed as assessed as mutagenic index at 20 ug/plate by Ames test; assay type: toxicity, organism-based; details: salmonella enterica subsp. enterica serovar typhimurium; outline: as §1
[6] = test system: Salmonella typhimurium; assay: Mutagenicity in Salmonella typhimurium TA100 assessed as mutagenic index at 4 ug/plate by Ames test; assay type: toxicity, organism-based; details: salmonella enterica subsp. enterica serovar typhimurium; outline: as §1
[7] = test system: Salmonella typhimurium; assay: Mutagenicity in Salmonella typhimurium TA100 assessed as number of revertants at 20 ug/plate by Ames test (reference value: 77 +/-4); assay type: toxicity, organism-based; details: salmonella enterica subsp. enterica serovar typhimurium; outline: as §2
[8] = test system: Salmonella typhimurium; assay: Mutagenicity in Salmonella typhimurium TA1535 assessed as number of revertants at 4 ug/plate by Ames test (reference value: 10 +/- 3); assay type: toxicity, organism-based; details: salmonella enterica subsp. enterica serovar typhimurium
[9] = test system: Mus musculus; assay: Anticonvulsant activity in albino Carworth Farms No.1 mouse assessed as protection against maximal electroshock-induced seizures at 100 mg/kg, ip after 4 hrs; assay type: functional, organism-based
Outline: (§4)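 Mouse i.p. screen in Carworth Farms No.1 albino mice at 30, 100 or 300 mg/kg in 0.5% methylcellulose. Testing was at 0.5 and 4 h after injection, by maximal electroshock or by subcutaneous pentetrazol challenge. Scoring was number protected / number used.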

[10] = test system: Salmonella typhimurium; assay: Mutagenicity in Salmonella typhimurium TA1535 assessed as mutagenic index at 1000 ug/plate by Ames test; assay type: toxicity, organism-based; details: salmonella enterica subsp. enterica serovar typhimurium
[11] = test system: Salmonella typhimurium; assay: Mutagenicity in Salmonella typhimurium TA100 assessed as number of revertants at 100 ug/plate by Ames test (reference value: 77 +/-4); assay type: toxicity, organism-based; details: salmonella enterica subsp. enterica serovar typhimurium; outline: as §2
[12] = test system: Mus musculus; assay: Anticonvulsant activity in albino Carworth Farms No.1 mouse assessed as protection against subcutaneous dosed pentetrazol-induced seizures at 100 mg/kg, ip after 0.5 hrs; assay type: functional, organism-based; outline: as §4
[13] = test system: Mus musculus; assay: Anticonvulsant activity in albino Carworth Farms No.1 mouse assessed as protection against maximal electroshock-induced seizures at 300 mg/kg, ip after 0.5 hrs; assay type: functional, organism-based; outline: as §4
[14] = test system: Salmonella typhimurium; assay: Mutagenicity in Salmonella typhimurium TA98 assessed as mutagenic index at 500 ug/plate by Ames test; assay type: toxicity, organism-based; details: salmonella enterica subsp. enterica serovar typhimurium
[15] = test system: Mus musculus; assay: Neurotoxicity in albino Carworth Farms No.1 mouse at 300 mg/kg, ip after 4 hrs by rotarod test; assay type: toxicity, organism-based; details: in vivo; outline: as §3
[16] = test system: Salmonella typhimurium; assay: Mutagenicity in Salmonella typhimurium TA100 assessed as mutagenic index at 100 ug/plate by Ames test; assay type: toxicity, organism-based; details: salmonella enterica subsp. enterica serovar typhimurium; outline: as §1
[17] = test system: Salmonella typhimurium; assay: Mutagenicity in Salmonella typhimurium TA1535 assessed assessed as mutagenic index at 100 ug/plate by Ames test; assay type: toxicity, organism-based; details: salmonella enterica subsp. enterica serovar typhimurium
[18] = test system: Salmonella typhimurium; assay: Mutagenicity in Salmonella typhimurium TA98 assessed as number of revertants at 100 ug/plate by Ames test (reference value: 23 +/- 3); assay type: toxicity, organism-based; details: salmonella enterica subsp. enterica serovar typhimurium
[19] = test system: Mus musculus; assay: Anticonvulsant activity in albino Carworth Farms No.1 mouse assessed as protection against maximal electroshock-induced seizures at 30 mg/kg, ip after 4 hrs; assay type: functional, organism-based; outline: as §4
[20] = test system: Mus musculus; assay: Anticonvulsant activity in albino Carworth Farms No.1 mouse assessed as protection against maximal electroshock-induced seizures at 100 mg/kg, ip after 0.5 hrs; assay type: functional, organism-based; outline: as §4
[21] = Lipophilicity of the compound using 75% methanol in water at 1 mg/ml by RT-TLC analysis; assay type: physicochemical; details: buffer
Outline: (§5)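 Reversed-phase TLC with a methanol–water mobile phase at the stated methanol content (v/v). Compounds were spotted from 1 mg/mL methanol solutions after 1 h chamber saturation and located under UV light. Rf was measured and RM = log(1/Rf − 1) calculated.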

[22] = test system: Salmonella typhimurium; assay: Mutagenicity in Salmonella typhimurium TA1535 assessed as assessed as mutagenic index at 4 ug/plate by Ames test; assay type: toxicity, organism-based; details: salmonella enterica subsp. enterica serovar typhimurium; outline: as §1
[23] = Lipophilicity of the compound using 95% methanol in water at 1 mg/ml by RT-TLC analysis; assay type: physicochemical; details: buffer; outline: as §5
[24] = test system: Salmonella typhimurium; assay: Mutagenicity in Salmonella typhimurium TA100 assessed as assessed as mutagenic index at 1000 ug/plate by Ames test; assay type: toxicity, organism-based; details: salmonella enterica subsp. enterica serovar typhimurium; outline: as §1
[25] = test system: Salmonella typhimurium; assay: Mutagenicity in Salmonella typhimurium TA98 assessed as mutagenic index at 4 ug/plate by Ames test; assay type: toxicity, organism-based; details: salmonella enterica subsp. enterica serovar typhimurium
[26] = test system: Mus musculus; assay: Anticonvulsant activity in albino Carworth Farms No.1 mouse assessed as protection against subcutaneous dosed pentetrazol-induced seizures at 300 mg/kg, ip after 4 hrs; assay type: functional, organism-based; outline: as §4
[27] = Lipophilicity of the compound using 90% methanol in water at 1 mg/ml by RT-TLC analysis; assay type: physicochemical; details: buffer; outline: as §5
[28] = test system: Salmonella typhimurium; assay: Mutagenicity in Salmonella typhimurium TA98 assessed as number of revertants at 4 ug/plate by Ames test (reference value: 23 +/- 3); assay type: toxicity, organism-based; details: salmonella enterica subsp. enterica serovar typhimurium
[29] = test system: Mus musculus; assay: Anticonvulsant activity in albino Carworth Farms No.1 mouse assessed as protection against subcutaneous dosed pentetrazol-induced seizures at 300 mg/kg, ip after 0.5 hrs; assay type: functional, organism-based; outline: as §4
[30] = test system: Salmonella typhimurium; assay: Mutagenicity in Salmonella typhimurium TA98 assessed as number of revertants at 1000 ug/plate by Ames test (reference value: 23 +/- 3); assay type: toxicity, organism-based; details: salmonella enterica subsp. enterica serovar typhimurium
[31] = test system: Salmonella typhimurium; assay: Mutagenicity in Salmonella typhimurium TA100 assessed as number of revertants at 4 ug/plate by Ames test (reference value: 77 +/-4); assay type: toxicity, organism-based; details: salmonella enterica subsp. enterica serovar typhimurium; outline: as §2
[32] = test system: Mus musculus; assay: Anticonvulsant activity in albino Carworth Farms No.1 mouse assessed as protection against subcutaneous dosed pentetrazol-induced seizures at 100 mg/kg, ip after 4 hrs; assay type: functional, organism-based; outline: as §4
[33] = test system: Salmonella typhimurium; assay: Mutagenicity in Salmonella typhimurium TA100 assessed as number of revertants at 500 ug/plate by Ames test (reference value: 77 +/-4); assay type: toxicity, organism-based; details: salmonella enterica subsp. enterica serovar typhimurium; outline: as §2
[34] = test system: Mus musculus; assay: Neurotoxicity in albino Carworth Farms No.1 mouse at 100 mg/kg, ip after 4 hrs by rotarod test; assay type: toxicity, organism-based; details: in vivo; outline: as §3
[35] = test system: Salmonella typhimurium; assay: Mutagenicity in Salmonella typhimurium TA98 assessed as mutagenic index at 1000 ug/plate by Ames test; assay type: toxicity, organism-based; details: salmonella enterica subsp. enterica serovar typhimurium
[36] = test system: Mus musculus; assay: Neurotoxicity in albino Carworth Farms No.1 mouse at 30 mg/kg, ip after 4 hrs by rotarod test; assay type: toxicity, organism-based; details: in vivo; outline: as §3

| Compound | Activity_index [1] | Activity [2] | Activity_index [3] | Activity_index [5] | Activity_index [6] | Activity [7] | Activity [8] | Activity [9] | Activity_index [10] | Activity [11] | Activity [12] | Activity_index [14] | Activity_index [16] | Activity_index [17] | Activity [18] | Activity [19] | Activity [20] | Rm [21] | Activity_index [22] | Rm [23] | other results |
| --- | --- | --- | --- | --- | --- | --- | --- | --- | --- | --- | --- | --- | --- | --- | --- | --- | --- | --- | --- | --- | --- |
| CC(O)CNC(=O)/C=C/c1ccccc1 (racemic) | 0.9 | 73 | 1 | 1.3 | 0.9 | 70 | 12 | inactive | 1.4 | 67 | inactive | 0.9 | 0.9 | 1.2 | 21 | inactive | inactive | -0.27 | 1.2 | -0.69 | Activity [4]: Non-toxic; Activity [13]: Active; Activity [15]: Non-toxic; Activity_index [24]: 1; Activity_index [25]: 1.1; Activity [26]: inactive; Rm [27]: -0.58; Activity [28]: 26; Activity [29]: Active; Activity [30]: 24; Activity [31]: 68; Activity [32]: inactive; Activity [33]: 65; Activity [34]: Non-toxic; Activity_index [35]: 1; Activity [36]: Non-toxic |
| O=C(/C=C/c1ccccc1)N1CCC(O)CC1 | 0.9 | 70 | 0.8 | 0.6 | 0.9 | 68 | 5 | inactive | 0.5 | 76 | inactive | 1 | 1 | 0.9 | 17 | inactive | Active | -0.19 | 0.5 | -0.6 | Activity_index [24]: 0.9; Activity_index [25]: 1; Rm [27]: -0.48; Activity [28]: 22; Activity [29]: Active; Activity [30]: 20; Activity [31]: 70; Activity [32]: inactive; Activity [33]: 72; Activity [34]: Non-toxic; Activity_index [35]: 0.9; Activity [36]: Non-toxic |
